Measurements published in publication PMC4919611 (EBioMedicine, 2016).

Legend:
[1] = molecular target: T1, CBFβ-RUNX1 Runt domain binding (Homo sapiens, UniProt Q13951); test: FRET assay of CBFβ; details: inhibition of CBFβ-Runt domain binding
T1 sequence (Q13951 1-141): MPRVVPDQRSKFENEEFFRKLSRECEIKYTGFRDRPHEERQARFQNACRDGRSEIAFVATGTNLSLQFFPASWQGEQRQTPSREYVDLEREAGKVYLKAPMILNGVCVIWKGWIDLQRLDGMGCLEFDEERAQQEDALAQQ
Summary of the method: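 FRET binding assay using 100 nM Cerulean-Runt domain and 100 nM Venus-CBFβ across a test compound concentration series. Read-out was the emission ratio at 525/474 nm. Run in duplicate.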

[2] = test system: panel of 11 leukemia cell lines; test: Viability of a panel of 11 leukemia cell lines; type: cell-based; details: 48 h treatment, 11 cell lines
Summary of the method: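 Eleven leukemia lines grown in IMDM with 10% FBS. Plated at 5 × 10^5 cells/ml and treated 48 h with test compound at several doses or DMSO. DAPI-stained; at least 2 × 10^4 events acquired by flow cytometry. Viability taken as percent DAPI-negative cells relative to control.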

[3] = test system: CBFβ-RUNX1 binding; details: ref Cunningham et al., 2012; cited from earlier work
[4] = molecular target: RUNX1 Runt domain (Homo sapiens, UniProt Q01196); test: NMR detection of interaction with RUNX1 Runt domain; type: binding
Chain of RUNX1 Runt domain (Q01196 50-178 limits assumed): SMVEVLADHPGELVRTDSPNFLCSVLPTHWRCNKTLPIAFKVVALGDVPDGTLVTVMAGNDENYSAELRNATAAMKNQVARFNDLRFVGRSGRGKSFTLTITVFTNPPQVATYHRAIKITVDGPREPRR

[5] = test system: CBFβ-Runt domain interaction; details: ref Cunningham et al., 2012; cited from earlier work
[6] = molecular target: T2, CBFβ (Homo sapiens, UniProt Q13951); test: NMR detection of interaction with CBFβ; type: binding
T2 sequence (Q13951 1-141): T1 sequence (Q13951 1-141)
Summary of the method: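 CBFβ (1-141) in 50 mM KPi pH 7.5, 0.1 mM EDTA, 1 mM DTT, 5% DMSO, 5% D2O. HSQC: 150 μM protein titrated with 600 μM test compound at 800 MHz; 15N/13C shift perturbations taken with versus without compound. STD: 200 μM CBFβ, 2 mM compound, 600 MHz, 25 °C, saturation 500–2000 ms, on-resonance 0.4 ppm, off-resonance 30 ppm.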

| SMILES | activity in the FRET assay (in words) [1] | growth inhibition / activity against leukemia cell lines (in words) [2] | effect on CBFβ-RUNX1 binding in cells [3] | interaction with RUNX1 Runt domain by NMR [4] | effect in the alpha screen assay [5] | interaction with CBFβ by NMR [6] |
| --- | --- | --- | --- | --- | --- | --- |
| c1ccc(-c2nc3ccccc3[nH]2)nc1 [AI-4-88] | complete loss of activity | did not observe any activity | – | – | – | – |
| O=C1CN=C(c2ccc[nH]2)c2cc(Cl)ccc2N1 [Ro5-3335] | no effect | – | does not show an effect | could not detect any interaction | does not show significant effects | could not detect any interaction |
